This note sets out measurements from ChEMBL document CHEMBL4033789, “Discovery of a New Four-Leaf Clover-Like Ligand as a Potent c-MYC Transcription Inhibitor Specifically Targeting the Promoter G-Quadruplex” (J Med Chem, 2018).

SMILES strings stand for the structures. Calls of active or inactive are those of the source. No cut-off for these calls is given here.

Data set [1] can be described thus: Stabilization of hybrid telomeric htg22 G-quadruplex DNA (unknown origin) assessed as effect on melting temperature at 15 uM by circular dichroism spectroscopic assay. Format: ADME. The gist of the method: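 CD melting of 3 µM annealed G-quadruplex with or without 15 µM ligand in 10 mM Tris-HCl pH 7.2 with 2 mM KCl (50 mM KCl for htg22 and HRAS); read every 5 °C over 25–95 °C, heating 1 °C/min.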
Background: Circular dichroism is the unequal absorption of left and right circularly polarised light.

Data set [2] can be described thus: Binding affinity to 1 uM c-MYC promoter G-quadruplex pu22 DNA (unknown origin) at 1 uM after 1 min by fluorescence spectroscopic analysis. The gist of the method: (§1)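 Fluorescence emission spectra of 1 µM compound mixed with 1 µM pre-annealed oligonucleotide (G-quadruplexes folded in 100 mM KCl by heating to 95 °C for 5 min, slow cooling), in Tris-HCl buffer.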

Data set [3] has as its system Mus musculus. The experiment in a line: Toxicity in nude BALB/c mouse xenografted with human SiHa cells assessed as signs of distress at 5 to 20 mg/kg, ip administered every other day for 24 days. It counts as organism-based. As to conditions: in vivo, 576 h. On the technique in general: A xenograft is tissue or cells of one species grown in another, often human tumour cells in immunodeficient mice.

Data set [4] is described as follows: Binding affinity to c-KIT1 promoter G-quadruplex DNA (unknown origin) after 1 min by fluorescence titration method. Format: ADME. The essentials: (§2)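 Oligonucleotide stock added stepwise to fixed-concentration compound in 10 mM Tris-HCl pH 7.2, 100 mM KCl; equilibrated ≥1 min after each addition, emission read with excitation at 350 nm. KD from fitting titration data to the Benesi–Hildebrand equation; 1:1 stoichiometry checked by Job plot.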

Data set [5] in a line: Stabilization of BCL2 promoter G-quadruplex DNA (unknown origin) assessed as effect on melting temperature at 15 uM by circular dichroism spectroscopic assay. It counts as ADME. The gist of the method:
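G-quadruplex at 3 µM, with or without 15 µM compound, in 10 mM Tris-HCl pH 7.2 containing 2 mM KCl; CD recorded every 5 °C from 25 to 95 °C at a heating rate of 1 °C/min.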

Data set [6] is described as follows: Stabilization of wild type c-Myc promoter G-quadruplex DNA (unknown origin) transfected in human SiHa cells co-expressing psiCHECK2 luciferase plasmid assessed as inhibition of gene transcription at 1.25 to 2.5 uM after 48 hrs by dual-luciferase reporter gene assay. It counts as cell-based. The gist of the method: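 SiHa cells transfected with psiCHECK2 carrying wild-type or mutant c-MYC promoter driving Renilla luciferase, firefly luciferase on same plasmid; compound added 4 h post-transfection, incubated further at 37 °C; Renilla signal normalized to firefly; three repeats, mean ± SEM.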
On the technique in general: A reporter such as luciferase makes a cellular process visible.

Data set [7] is filed under the species Homo sapiens. The experiment in a line: Stabilization of c-Myc promoter G-quadruplex DNA in human Raji cells assessed as downregulation of exon 1 transcriptional level after 6 hrs by RT-PCR analysis. It counts as cell-based. The gist of the method: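 RAJI and CA46 cells treated 6 h over a concentration range; total RNA reverse-transcribed (oligo dT18, M-MLV, 42 °C 1 h then 85 °C 5 min); exon 1 and exon 2 amplified by real-time PCR with exon-specific primers, products run on 1% agarose gel; three repeats.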

The test system of data set [8] is Huh-7. The experiment in a line: Cytotoxicity against human Huh7 cells assessed as reduction in cell viability after 24 hrs by MTT assay. Format: functional, cell-based. As to conditions: Huh-7, 24 h. The essentials: (§3)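 Cells seeded at 5.0×10^3 per well, exposed to compound for 24 h; MTT (2.5 mg/mL) added for 4 h, formazan dissolved in DMSO, OD read at 570 nm. Triplicate; IC50 from curves of mean OD against concentration.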

Data set [9] has as its system A-375. The experiment in a line: Cytotoxicity against human A375 cells assessed as reduction in cell viability after 24 hrs by MTT assay. Format: functional, cell-based. The conditions noted are these: A-375, 24 h. The essentials: as §3
For data set [10], the system named is SiHa. The experiment in a line: Antiproliferative activity against human SiHa cells assessed as reduction in colony formation at 0.5 uM measured on day 8 by crystal violet-staining based assay. It counts as functional, cell-based. The essentials:
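Cells seeded at 300 per well in six-well plates, exposed to compound at 37 °C, 5% CO2, with drug-containing medium replaced every 2 days; after 8 days of culture, colonies fixed with methanol and stained with crystal violet.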

Data set [11] concerns SiHa. The experiment in a line: Induction of cell cycle arrest in human SiHa cells assessed as accumulation at G0/G1 phase up to 5 uM after 12 hrs by propidium iodide-staining based FACS analysis (reference value: 61%). It counts as functional. The essentials: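 SiHa cells treated 12 h, fixed in 70% ethanol at 4 °C overnight, stained with 50 µg/mL PI plus 75 KU/mL RNase A in PBS for 30 min in the dark at room temperature; flow cytometry, 1.6×10^4 events per sample, cell cycle distribution analyzed.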

The test system of data set [12] is SiHa. The experiment in a line: Induction of apoptosis in human SiHa cells after 24 hrs by Annexin V-FITC/propidium iodide-staining based flow cytometric analysis. Format: functional, cell-based.
For data set [13], the system named is SiHa. The experiment in a line: Induction of apoptosis in human SiHa cells assessed as late apoptotic cells at 5 uM after 24 hrs by Annexin V-FITC/propidium iodide-staining based flow cytometric analysis. It counts as functional.
Data set [14] in a line: Stabilization of Bcl2 G-quadruplex DNA in human SiHa cells assessed as effect on Bcl2 mRNA level at 1.25 to 5 uM fter 6 hrs by RT-PCR method. Format: ADME, cell-based. The gist of the method:
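SiHa cells (2.0×10^5 per well) treated 6 h; total RNA (2 µg) reverse-transcribed with oligo dT18 and M-MLV at 42 °C for 1 h, 85 °C for 5 min; PCR: 95 °C 5 min, then 30 cycles of 95 °C 30 s, 58 °C 30 s, 72 °C 40 s; products checked on agarose gel.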

The subject of data set [15] is U2OS. The experiment in a line: Cytotoxicity against human U2OS cells assessed as reduction in cell viability after 24 hrs by MTT assay. It counts as functional, cell-based. The gist of the method: as §3
For data set [16], the system named is SiHa. The experiment in a line: Induction of cell cycle arrest in human SiHa cells assessed as downregulation of CDK6 protein levels after 24 hrs by Western blot analysis. It counts as functional, cell-based. The gist of the method:
(§4)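 SiHa cells (2.0×10^5 per well) treated 24 h, lysed at 4 °C for 30 min, supernatant cleared at 15,000 rpm; protein measured by BCA, 30 µg resolved on 10% SDS-PAGE, transferred to nitrocellulose, blocked in 5% milk/TBS-Tween 1 h, primary antibodies overnight at 4 °C, HRP secondaries 2 h at room temperature.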

In data set [17] the test system is SiHa. The experiment in a line: Induction of cell cycle arrest in human SiHa cells assessed as upregulation of p15 protein levels after 24 hrs by Western blot analysis. Format: functional, cell-based. The gist of the method:
as §4

The subject of data set [18] is SiHa. The experiment in a line: Induction of apoptosis in human SiHa cells assessed as upregulation of cleaved PARP protein levels at 1.25 to 5 uM after 24 hrs by Western blot analysis relative to control. It counts as functional, cell-based. The essentials:
as §4

Data set [19] relates to SiHa. The experiment in a line: Antitumor activity against human SiHa cells xenografted in nude BALB/c mouse assessed as tumor growth inhibition at 5 mg,kg, ip administered every other day for 24 days. Format: functional. The essentials:
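BALB/c nude mice (5 weeks old) given 1×10^7 SiHa cells subcutaneously in right flank; at ~50 mm3 tumor volume, randomized (10 per group) and dosed intraperitoneally every other day for 24 days; controls got equal-volume saline. Caliper volume as 1/2 × length × width2; tumors weighed at end; inhibition rate = (1 − mean treated tumor weight/mean control tumor weight) × 100%.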

The subject of data set [20] is Mus musculus. The experiment in a line: Toxicity in nude BALB/c mouse xenografted with human SiHa cells assessed as signs of pain at 5 to 20 mg/kg, ip administered every other day for 24 days. It counts as organism-based. The conditions noted are these: in vivo, 576 h.
Data set [21] is described as follows: Binding affinity to 1 uM VEGF promoter G-quadruplex DNA (unknown origin) at 1 uM after 1 min by fluorescence spectroscopic analysis. Format: ADME. The essentials: as §1
Data set [22] in a line: Binding affinity to up to 1 uM c-MYC promoter G-quadruplex pu22 DNA (unknown origin) after 1 min by fluorescence titration method. The essentials: as §2

Take `CCn1c2ccccc2c2cc(-c3nc(-c4ccc(N5CCN(C)CC5)cc4)c(-c4ccc(N5CCN(C)CC5)cc4)n3-c3ccc(OC)cc3)ccc21`: the Activity result in data set [1] was “Not Active”; in [3], “Non-Toxic”; in data set [5] it was “Not Active”; in data set [7], “Dose-dependent effect”; in data set [11] it was 70%; in data set [12], “Dose-dependent effect”. In addition, the Activity in data set [13] is 52%; in [14], “Not Active”; in data set [16], “Dose-dependent effect”; in data set [17], “Dose-dependent effect”; in data set [20], “Non-Toxic”; in data set [21], “Not Active”. Moreover, the result in data set [2], in data set [10] and in data set [18] was Active. Moreover, the Kd – broadly, the equilibrium constant for the complex coming apart – is 0.8 µM in data set [4] and 0.1 µM in data set [22]. In addition, the inhibition result in data set [6] was “Active”. Also, the IC50 (commonly the concentration that gives 50% inhibition) in data set [8] is 4.1 µM; in data set [9] it was 4.2 µM; in [15], 6.8 µM. Moreover, the TGI (commonly how far tumour growth fell short of that in controls) in [19] was determined as 57%.
